HEK293 NFkB inh: lowers PMA/ionomycin-induced NF-kB signal in HEK293 cells; 62,000 compounds, 0.21% hits; HEK-293 NF-kB luciferase reporter, luminescence; AID 465; inhibition, % at 3 µM;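 active = inhibition above the mean of all tested compounds plus 3 SD, cut at about 40% in these data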;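 also: 0% = stimulated DMSO wells and 100% = 10 µM reference inhibitor 5653914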
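Timing: 1 h pretreatment, 16 h stimulation, 37 °C; system: HEK-293 cells with stable firefly luciferase reporter driven by four HIV NF-kB elements; doses: 3 µM once, 0.30% DMSO; measured by: luciferase luminescence; control set: DMSO and 10 µM reference inhibitor; repeats: single test; reagent: PMA plus ionomycin mix as NF-kB-activating stimulus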
M1 antagonist: blocks the rat M1 muscarinic receptor response to acetylcholine | B-score at 10 µM | CHO-M1 cells, Fluo-4 calcium, ACh EC80 antagonist mode; active compounds read low | 64,000 compounds, 3.4% hits | AID 628 | P08482;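 active = calcium fluorescence response, raw or row-and-column corrected B-score, differing from the plate sample mean either way at a set confidence level, mostly lower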
MKP-1 inh: human dual specificity phosphatase 1 inhibition; P28562; recombinant MKP-1, OMFP hydrolysis fluorescence; inhibition, %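 (compounds tested at a single concentration somewhere between 10 and 100 µM)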; 65,000 compounds, 0.15% hits;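 active = inhibition above about 50%, limit read from the data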;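 also: 0% = DMSO max control wells and 100% = wells with enzyme stopped by NaOH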
M1 agonist: M1 muscarinic receptor agonism; CHO-M1 cells, Fluo-4 calcium fluorescence, agonist mode; active compounds read high; B-score at 10 µM; 64,000 compounds, 3% hits; AID 626;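 active = fluorescence rise, raw or as B-score row- and column-corrected plate score, outside the 99.7% band of its plate's samples, either direction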
Cdc25B inh: inhibitors of human Cdc25B phosphatase | P30305 | recombinant Cdc25B, OMFP fluorescence Ex485/Em525 | inhibition, %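 (compounds tested at 10 µM final in the well)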 | 65,000 compounds, 0.1% hits; in the data active = inhibition above about 50%
HER2 expr 66K: Her2 kinase expression inhibition. 65,000 compounds, 0.69% hits. AID 645. HER2 level % of control, % at 10 µM. P04626. SKBR-3 HER2 protein level, AlphaScreen, 18-24 h; active compounds read low;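 active = HER2 level under 5% of the carrier-only control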;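 also: 100% = DMSO carrier and 0% = 500 nM PU-H71 HSP90 inhibitor; lower value means stronger loss of Her2 protein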
An asterisk follows results filed as active; / = not tested or not shown. This is a sample that favours compounds with a hit; in the whole collection about 6.8% have one here.

SMILES | HEK293 NFkB inh | M1 antagonist | MKP-1 inh | M1 agonist | Cdc25B inh | HER2 expr 66K
CC(CCCC(C)(C)O)NCCO (configuration not stated) | 15 | 0.083 | 3 | 0.12 | -17 | 135
CCC(C)[C@@H](NC(=O)OC(C)(C)C)c1nnc(S(=O)(=O)Cc2cccc(C)c2)o1 (some centres not stated) | -2 | -0.039 | 18 | 0.7 | -6 | -17*
C=CCOn1c(=O)c(C)[n+]([O-])c2ccccc21 | 10 | -0.94 | 4 | 0.69 | -7 | 95
Fc1cc(Br)ccc1Nc1nc2ccccc2n2nnnc12 | 1 | -0.51 | 8 | 0.0032 | -5 | 68
CCC(C)NC(=O)c1cnn2c1NC(c1ccc3c(c1)OCO3)CC2C(F)(F)F (configuration not stated) | 19 | 0.76 | 10 | -0.58 | 10 | -29*
CCc1nc(NC(C)C)c2oc3ccccc3c2n1 | 4 | -0.7 | 7 | -1.5 | -3 | 111
CCN(CC)S(=O)(=O)c1cccc2cc(C(=O)O)c(O)cc12 | 11 | -0.46 | 18 | 0.025 | 7 | 101
CCOc1ccc(Nc2c3c(nc4ncnn24)CC(C)CC3)cc1 (configuration not stated) | 4 | 2.4* | 5 | 1.2 | -4 | 79
Cc1nn(C(C)C(=O)N2CCCCC2)c(=O)c2c1sc1ccccc12 (configuration not stated) | 11 | 0.64 | 67* | 1.7 | -8 | 91
CC1CCN(C(=O)Cn2cc3c(n2)CCCC3)CC1 | 4 | 0.47 | -2 | -0.16 | 3 | 114
Cc1cccc(N2C(=O)CC(N3CCN(c4cccc(C(F)(F)F)c4)CC3)C2=O)c1 (configuration not stated) | -2 | -0.44 | 4 | -0.22 | -14 | 148
Cc1cc(NC(=O)CCC(=O)N(CCc2ccccc2)C(C(=O)NC2CCCC2)c2ccco2)no1 (configuration not stated) | 14 | 2.4* | 25 | 1.3 | 2 | 73
CCc1ccc(C2CC(=O)N3CN(c4ccccc4)CSC3=C2C#N)cc1 (configuration not stated) | 12 | -0.036 | 5 | 0.33 | -3 | -18*
CC(=O)NC(Cc1c[nH]c2ccccc12)C(=O)OCC(=O)Nc1ccc2c(c1)OCO2 (configuration not stated) | 12 | 0.027 | -3 | -1.3 | -11 | -33*
O=C(NCCCn1ccnc1)c1cc(S(=O)(=O)N2CCOCC2)c(Cl)cc1Cl | 15 | 1.2 | 14 | -0.19 | -19 | -32*
O=C(CSc1nnc(COc2ccc(Cl)cc2)o1)OC1CCCCC1 | 8 | 1.3 | -11 | 0.004 | -5 | 103
COc1cc(C2C3=C(CC(C)(C)CC3=O)Nc3c2c(=O)[nH]c(=O)n3Cc2ccccc2)ccc1O (configuration not stated) | 16 | 0.32 | 32 | -1.6 | 12 | 97
CCOC(=O)N1CCN(C(=O)Cn2cc3c(n2)CCCC3)CC1 | 18 | 0.11 | -3 | -3.2* | -11 | 106
CCSc1ccccc1C(=O)NCc1ccc2c(c1)OCO2 | -4 | 0.7 | 0 | -0.64 | -4 | 107
O=S(=O)(O)c1nnc2sc3ccccc3n12 | 6 | 0.015 | 2 | -0.46 | -7 | 89
c1ccc(N2CCN(c3cnccn3)CC2)nc1 | 11 | -0.52 | -1 | -0.16 | -12 | 93
O=C(NCCCN1CCOCC1)c1ccc(CS(=O)(=O)Cc2ccc(Cl)cc2)o1 | 4 | -0.044 | 3 | 0.38 | -4 | 117
Fc1cccc(Nc2cc(-n3cccn3)ncn2)c1 | 16 | -0.74 | -14 | -0.04 | -4 | 55
CCCCS(=O)(=O)/C=C\C=C/S(=O)(=O)CCCC | 25 | 0.46 | 16 | 0.26 | 5 | -17*
CCCS(=O)(=O)N1CCC(C(=O)NCC2CCCO2)CC1 (configuration not stated) | 12 | 0.33 | 4 | 0.85 | 3 | 83
CCOC(=O)c1ccc(Oc2nc(NC)nc(OC)n2)cc1 | -5 | 2.7* | -1 | -0.5 | -17 | 92
CNc1nc(C)c(C(=O)OCc2ccccc2)s1 | 5 | -0.5 | 8 | -0.91 | -8 | 117
CC1(C)N=C(/C=N/O)CN1O | 11 | -0.042 | -11 | -2.5 | -3 | 57
CCOC(=O)C1(C(F)(F)F)N=C(c2cccnc2)OC(N2CCOCC2)=N1 (configuration not stated) | 11 | 0.83 | 4 | 0.45 | 14 | 97
